This note sets out measurements from ChEMBL document CHEMBL1152682, “Structural optimization of a CXCR2-directed antagonist that indirectly inhibits gamma-secretase and reduces Abeta” (Bioorg Med Chem, 2009).

Each structure is given as a SMILES string.

One assay can be described thus: Antagonist activity at CXCR2 expressed in 7w CHO cells assessed as inhibition of GROalpha-mediated intracellular calcium mobilization by […] fluorescence assay. The format is functional, cell-based. The method, boiled down: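 Adherent 7w cells (CHO stably expressing human APP751), grown to ~100% confluency in 96-well plates, loaded with […] dye for 1 h at 37 °C. Compounds were added from DMSO stocks in 1X HBSS (1% DMSO final) at ≥9 concentrations (10–100,000 nM), n = 8 each. GROα (33 nM final) followed 15 s later. Peak calcium was read at Ex/Em 494/516, and data were fitted to a 4-parameter sigmoid; three experiments.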
For orientation: Calcium assays in cells follow changes in intracellular calcium, usually with a dye or a luminescent sensor.
In the case of `CC(C)c1ccccc1NC(=O)Nc1ccc([N+](=O)[O-])cc1O`, the IC50 (commonly the point on the concentration scale where inhibition reaches its midpoint) is “Active”. Regarding `O=C(Nc1ccc([N+](=O)[O-])cc1O)Nc1ccccc1F`, the half-maximal inhibitory concentration (IC50) entry is recorded as “Active”. Still for that read-out and setting: to `O=C(Nc1ccc([N+](=O)[O-])cc1O)Nc1ccccc1Cl` belongs “Active”.

Take `COc1cc([N+](=O)[O-])ccc1NC(=O)Nc1ccccc1F`: the IC50 result was “Active”. On to `O=C(Nc1ccc([N+](=O)[O-])cc1O)Nc1cc(Cl)ccc1Cl`, for which the IC50 entry is listed as “Active”.

The next assay is described as follows: Antagonist activity at CXCR2 expressed in 7w CHO cells co-expressing human recombinant APP 751 assessed as inhibition of gamma-secretase-mediated amyloid beta40 production.
For the compound `O=C(Nc1ccc([N+](=O)[O-])cc1O)Nc1ccccc1Br`, the IC50 amounted to 0.5 µM.

Regarding `O=C(Nc1ccccc1)Nc1ccc([N+](=O)[O-])cc1O`, the IC50 turned out to be 12 µM. The same measure, in the same setting: to `O=C(Nc1ccc([N+](=O)[O-])cc1O)Nc1cc(F)c(F)cc1F` belongs 10 µM. On the same count and under the same terms, to `CCCc1ccc(NC(=O)Nc2ccc([N+](=O)[O-])cc2O)cc1` belongs 4 µM. The same measure, in the same setting: to `O=C(Nc1ccc([N+](=O)[O-])cc1O)Nc1ccc(F)cc1F` belongs 15 µM. Regarding `O=C(Nc1ccc([N+](=O)[O-])cc1O)Nc1c(F)cc(F)cc1F`, the IC50 came out at 15 µM. The same measure, in the same setting: to `Cc1ccc(NC(=O)Nc2ccc([N+](=O)[O-])cc2O)c(C)c1` belongs 3 µM; to `CC(C)c1ccccc1NC(=O)Nc1ccc([N+](=O)[O-])cc1O`, 0.3 µM; to `CC(C)(C)c1ccccc1NC(=O)Nc1ccc([N+](=O)[O-])cc1O`, 15 µM. On to `O=C(Nc1cc(F)c(F)c(F)c1)Nc1ccc([N+](=O)[O-])cc1O`, for which the IC50 was 8 µM. Take `O=C(Nc1ccc(F)c(F)c1)Nc1ccc([N+](=O)[O-])cc1O`: the IC50 is 8 µM. On to `O=C(Nc1ccc([N+](=O)[O-])cc1O)Nc1ccccc1F`, for which the IC50 amounted to 10 µM.

For `O=C(Nc1ccc([N+](=O)[O-])cc1)Nc1ccccc1F`, the IC50 turned out to be 30 µM. The same measure, in the same setting: for `O=C(Nc1ccc([N+](=O)[O-])cc1O)Nc1ccccc1Cl` the value was 0.6 µM. As for `O=C(Nc1ccc([N+](=O)[O-])cc1O)Nc1ccc(Cl)c(Cl)c1Cl`, the half-inhibitory concentration (IC50) came out at 3 µM. As for `O=C(Nc1ccc([N+](=O)[O-])cc1O)Nc1cc(Cl)c(Cl)cc1Cl`, the IC50 was 3 µM. Regarding `O=C(Nc1ccc([N+](=O)[O-])cc1O)Nc1ccc(Cl)cc1Cl`, the IC50 was 0.3 µM.

Take `Cc1ccc(C)c(NC(=O)Nc2ccc([N+](=O)[O-])cc2O)c1`: the IC50 worked out at 10 µM.

Consider `Cc1ccc(NC(=O)Nc2ccc([N+](=O)[O-])cc2O)cc1C`, for which the IC50 was found to be 15 µM.

Take `COc1ccc(NC(=O)Nc2ccccc2F)c([N+](=O)[O-])c1`: the IC50 is 10 µM. `CCCc1ccccc1NC(=O)Nc1ccc([N+](=O)[O-])cc1O`: the IC50 is 0.1 µM. Consider `CCc1cccc(C)c1NC(=O)Nc1ccc([N+](=O)[O-])cc1O`, for which the IC50 came out at 7 µM. Still for that read-out and setting: for `CCc1cccc(C(C)C)c1NC(=O)Nc1ccc([N+](=O)[O-])cc1O` the value was 3 µM; for `O=C(Nc1ccc([N+](=O)[O-])cc1O)Nc1ccc(F)c(F)c1F`, 8 µM. As to `COc1cc([N+](=O)[O-])ccc1NC(=O)Nc1ccccc1F`, the concentration for half-maximal inhibition (IC50) was determined as 5 µM. Same read-out and setting: for `CCc1cccc(NC(=O)Nc2ccc([N+](=O)[O-])cc2O)c1` the value was 4 µM. On the same count and under the same terms, for `CCc1ccc(NC(=O)Nc2ccc([N+](=O)[O-])cc2O)cc1` the value was 3 µM.

On to `Cc1cccc(C(C)C)c1NC(=O)Nc1ccc([N+](=O)[O-])cc1O`, for which the IC50 came out at 5 µM. Still for that read-out and setting: to `O=C(Nc1ccc([N+](=O)[O-])cc1O)Nc1ccc(Br)cc1Br` belongs 0.8 µM; to `CC(C)c1cccc(C(C)C)c1NC(=O)Nc1ccc([N+](=O)[O-])cc1O`, 8 µM. As to `Cc1ccccc1NC(=O)Nc1ccc([N+](=O)[O-])cc1O`, the IC50 worked out at 2 µM. Consider `O=C(Nc1ccc(Cl)c(Cl)c1)Nc1ccc([N+](=O)[O-])cc1O`, for which the IC50 is 0.7 µM.

Regarding `O=C(Nc1ccc([N+](=O)[O-])cc1O)Nc1cc(Cl)ccc1Cl`, the IC50 was determined as 0.5 µM. Same read-out and setting: for `CCc1ccccc1NC(=O)Nc1ccc([N+](=O)[O-])cc1O` the value was 0.09 µM. As for `Cc1cc(C)cc(NC(=O)Nc2ccc([N+](=O)[O-])cc2O)c1`, the half-maximal inhibitory concentration (IC50) amounted to 2 µM. Same read-out and setting: to `COc1cc([N+](=O)[O-])ccc1NC(=O)Nc1cccc(F)c1` belongs 12 µM.

The nature of the next assay: Antagonist activity at CXCR2 expressed in 7w CHO cells co-expressing human recombinant APP 751 assessed as inhibition of gamma-secretase-mediated amyloid beta40 production at 100 uM.
`O=C(Nc1ccccc1O)Nc1ccccc1Br`: the IC50 result is on record as “Not Active”. `O=C(Nc1ccccc1)Nc1ccccc1Br`: the concentration for half-maximal inhibition (IC50) result is reported as “Not Active”.

Turning to `COc1cc([N+](=O)[O-])ccc1NC(=O)Nc1ccccc1Cl`, the IC50 result was “Not Active”.

For the compound `COc1cc([N+](=O)[O-])ccc1NC(=O)Nc1ccccc1Br`, the IC50 entry is on record as “Not Active”.

For the compound `O=C(Nc1ccccc1O)Nc1ccccc1Cl`, the IC50 result is “Not Active”. Same read-out and setting: to `COc1cc([N+](=O)[O-])ccc1NC(=O)Nc1ccccc1` belongs “Not Active”. The same measure, in the same setting: to `O=C(Nc1ccccc1F)Nc1ccc(O)cc1[N+](=O)[O-]` belongs “Not Active”.

A further assay is described as follows: Antagonist activity at CXCR2 expressed in 7w CHO cells co-expressing human recombinant APP 751 assessed as inhibition of gamma-secretase-mediated amyloid beta42 production. It counts as functional, cell-based.
Turning to `CCc1cccc(C(C)CC)c1NC(=O)Nc1ccc([N+](=O)[O-])cc1O` (stereo not given), the IC50 is 15 µM.

Regarding `CCC(C)c1ccccc1NC(=O)Nc1ccc([N+](=O)[O-])cc1O` (stereo not given), the IC50 was 1 µM.
